Laboratory results: BindingDB's records for doi:10.1021/jm030565g (Glaxosmithkline, 2004)

Experiments:
[1] = Effective concentration for lipogenesis induced by retinoid X receptor alpha in C3H10T1/2 clone 8 fibroblast cells; Partial agonist
[2] = Effective concentration for lipogenesis induced by retinoid X receptor alpha in C3H10T1/2 clone 8 fibroblast cells
[3] = Effective concentration for retinoic acid receptor alpha induced lipogenesis in C3H10T1/2 clone 8 fibroblast cells
[4] = molecular target: T1, Retinoic acid receptor RXR-alpha (Homo sapiens, UniProt P19793); experiment: Effective concentration for lipogenesis induced by retinoid X receptor alpha in C3H10T1/2 clone 8 fibroblast cells
T1 sequence (P19793 whole entry): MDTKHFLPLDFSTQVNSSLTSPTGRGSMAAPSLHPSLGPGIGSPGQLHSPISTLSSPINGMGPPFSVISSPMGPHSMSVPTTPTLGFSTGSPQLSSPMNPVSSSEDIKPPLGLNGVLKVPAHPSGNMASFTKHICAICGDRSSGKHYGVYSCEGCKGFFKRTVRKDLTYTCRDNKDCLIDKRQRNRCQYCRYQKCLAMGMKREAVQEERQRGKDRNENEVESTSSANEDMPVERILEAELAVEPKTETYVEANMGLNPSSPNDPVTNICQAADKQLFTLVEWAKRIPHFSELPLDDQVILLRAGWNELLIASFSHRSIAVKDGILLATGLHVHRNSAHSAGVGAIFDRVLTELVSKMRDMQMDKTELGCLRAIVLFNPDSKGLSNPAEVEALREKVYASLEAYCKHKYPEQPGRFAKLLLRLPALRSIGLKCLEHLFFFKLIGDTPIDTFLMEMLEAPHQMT
In short: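 Lipogenesis measured in C3H10T1/2 clone 8 fibroblasts as triglyceride accumulation, used as a surrogate marker of RXR activity.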

[5] = Inhibitory concentration for lipogenesis induced by retinoic acid receptor alpha in C3H10T1/2 clone 8 fibroblast cells

COc1cc2c(cc1C1CCCc3oc(/C=C/C(=O)O)cc31)C(C)(C)CCC2(C)C (stereo unspecified) [(E)-3-[4-(3-Methoxy-5,5,8,8-tetramethyl-5,6,7,8-tetrahydro-naphthalen-2-yl)-4,5,6,7-tetrahydro-benzofuran-2-yl]-acrylic acid] showed an EC50 [1] of 123 nM.
With CC1(C)CCC(C)(C)c2cc(C3CCCc4oc(/C=C/C(=O)O)nc43)ccc21 (stereo unspecified) [(E)-3-[4-(5,5,8,8-Tetramethyl-5,6,7,8-tetrahydro-naphthalen-2-yl)-4,5,6,7-tetrahydro-benzooxazol-2-yl]-acrylic acid] the EC50 [2] was 749 nM and the EC50 [3] was over 10000 nM.
With CC1(C)CCC(C)(C)c2cc(C3CCCc4oc(/C=C/C(=O)O)cc43)ccc21 (stereo unspecified) [(E)-3-[4-(5,5,8,8-Tetramethyl-5,6,7,8-tetrahydro-naphthalen-2-yl)-4,5,6,7-tetrahydro-benzofuran-2-yl]-acrylic acid] the EC50 [2] was 660 nM and the EC50 [4] was 4 nM.
In the case of CC1(C)CCC(C)(C)c2cc(C3CCCc4oc(C=C5SC(O)=NC5=O)cc43)ccc21 (stereo unspecified) [5-[1-[4-(5,5,8,8-Tetramethyl-5,6,7,8-tetrahydro-naphthalen-2-yl)-4,5,6,7-tetrahydro-benzofuran-2-yl]-meth-(E)-ylidene]-thiazolidine-2,4-dione], the EC50 [2] is reported as 5 nM.
CC1(C)CCC(C)(C)c2cc(C3CCCc4sc(/C=C/C(=O)O)cc43)ccc21 (stereo unspecified) [(E)-3-[4-(5,5,8,8-Tetramethyl-5,6,7,8-tetrahydro-naphthalen-2-yl)-4,5,6,7-tetrahydro-benzo[b]thiophen-2-yl]-acrylic acid] showed an EC50 [2] of 72 nM.
CC1(C)CCC(C)(C)c2cc(Cc3coc(/C=C/C(=O)O)c3)ccc21 [(E)-3-[4-(5,5,8,8-Tetramethyl-5,6,7,8-tetrahydro-naphthalen-2-ylmethyl)-furan-2-yl]-acrylic acid] gave an EC50 [3] of 57 nM.
With CCCOc1cc2c(cc1C1CCCc3oc(/C=C/C(=O)O)cc31)C(C)(C)CCC2(C)C (stereo unspecified) [(E)-3-[4-(5,5,8,8-Tetramethyl-3-propoxy-5,6,7,8-tetrahydro-naphthalen-2-yl)-4,5,6,7-tetrahydro-benzofuran-2-yl]-acrylic acid] the EC50 [1] was 40 nM and the IC50 [5] was over 1000 nM.
Molecule Cc1oc(/C=C/C(=O)O)cc1Cc1ccc2c(c1)C(C)(C)CCC2(C)C [(E)-3-[5-Methyl-4-(5,5,8,8-tetramethyl-5,6,7,8-tetrahydro-naphthalen-2-ylmethyl)-furan-2-yl]-acrylic acid] has an EC50 [2] of 1000 nM and an EC50 [3] of over 1000 nM.
In the case of CN1Cc2oc(/C=C/C(=O)O)cc2C(c2ccc3c(c2)C(C)(C)CCC3(C)C)C1 (stereo unspecified), the EC50 [2] is reported as 22 nM and the EC50 [3] is reported as over 10000 nM.
C/C(=C\C(=O)O)c1cc2c(o1)CCCC2c1ccc2c(c1)C(C)(C)CCC2(C)C (stereo unspecified) gave an EC50 [2] of 10 nM.
Molecule Cc1cc2c(cc1C1CCCc3oc(/C=C/C(=O)O)cc31)C(C)(C)CCC2(C)C (stereo unspecified) [(E)-3-[4-(3,5,5,8,8-Pentamethyl-5,6,7,8-tetrahydro-naphthalen-2-yl)-4,5,6,7-tetrahydro-benzofuran-2-yl]-acrylic acid] has an EC50 [2] of 3000 nM.
